Three molecules from ChEMBL document CHEMBL4613286, “Developing Cyclic Opioid Analogues: Fluorescently Labeled Bioconjugates of Biphalin” (ACS Med Chem Lett, 2020) can be followed below.

Assay [1] has as its target T1, Delta-type opioid receptor (Homo sapiens, UniProt P41143). The assay can be described thus: Displacement of [3H]diprenorphine human delta opioid receptor expressed in CHO cell membranes after 1 hr by micro beta2 scintillation counting method. Background: In a radioligand displacement assay an active substance lowers the binding of a labelled ligand.
Assay [2] deals with T2, Mu-type opioid receptor (Homo sapiens, UniProt P35372). The assay can be described thus: Agonist activity at human MOR expressed in CHO cell membranes after 1 hr by [35S]GTPgammaS binding assay relative to DAMGO. The assay is classed as functional. The gist of the method:
(§1)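 Membranes (15 μg protein) from CHO cells stably expressing human DOR, MOR or KOR, grown in DMEM/F12 with 10% heat-inactivated FBS and G418 selection. Concentration curves of agonist incubated with 0.1 nM 35S-GTPγS for 1 h at 30 °C, then filtered and scintillation counted. […] EC50 and Emax from 3-parameter fit, Hill slope fixed at 1. Mean ± SEM, N = 3.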

In assay [3] the target is T2, Mu-type opioid receptor. Description: Agonist activity at human MOR expressed in CHO cell membranes after 1 hr by [35S]GTPgammaS binding assay. The assay is classed as functional. In outline: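 Membranes (15 μg protein) from CHO cells stably expressing human DOR, MOR or KOR, grown in DMEM/F12 with 10% heat-inactivated FBS and G418 selection. Concentration curves of agonist incubated with 0.1 nM 35S-GTPγS for 1 h at 30 °C, then filtered and scintillation counted. EC50 and Emax from 3-parameter fit, Hill slope fixed at 1. Mean ± SEM, N = 3.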
(In general: GTPγS is a poorly hydrolysed GTP analogue; its binding reports G protein activation.)

The target of assay [4] is T3, Kappa-type opioid receptor (Homo sapiens, UniProt P41145). Description: Agonist activity at human KOR expressed in CHO cell membranes after 1 hr by [35S]GTPgammaS binding assay. The assay is classed as functional. In outline: as §1
T3 sequence (P41145 whole entry): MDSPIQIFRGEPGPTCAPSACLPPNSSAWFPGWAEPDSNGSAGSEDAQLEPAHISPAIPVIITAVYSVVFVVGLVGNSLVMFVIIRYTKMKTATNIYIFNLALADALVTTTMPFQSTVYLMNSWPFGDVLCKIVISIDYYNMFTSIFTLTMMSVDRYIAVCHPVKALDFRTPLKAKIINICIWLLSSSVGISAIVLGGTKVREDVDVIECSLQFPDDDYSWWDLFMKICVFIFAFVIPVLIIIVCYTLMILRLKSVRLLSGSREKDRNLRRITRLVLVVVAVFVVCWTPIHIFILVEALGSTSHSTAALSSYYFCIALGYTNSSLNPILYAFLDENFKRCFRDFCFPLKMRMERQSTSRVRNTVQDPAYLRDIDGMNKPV
The target in assay [5] is T1, Delta-type opioid receptor. The assay can be described thus: Agonist activity at human DOR expressed in CHO cell membranes after 1 hr by [35S]GTPgammaS binding assay relative to SNC80. The class given is functional. The gist of the method:
as §1

Another assay is filed under the species Homo sapiens. The assay can be described thus: Selectivity index, ratio of Ki for displacement of [3H]diprenorphine human mu opioid receptor expressed in CHO cell membranes to Ki for displacement of [3H]diprenorphine human delta opioid receptor expressed in CHO cell membranes.
The target in assay [6] is T3, Kappa-type opioid receptor. Description: Agonist activity at human KOR expressed in CHO cell membranes after 1 hr by [35S]GTPgammaS binding assay relative to U50,488. The class given is functional. The gist of the method:
as §1

The target of assay [7] is T1, Delta-type opioid receptor. The assay can be described thus: Agonist activity at human DOR expressed in CHO cell membranes after 1 hr by [35S]GTPgammaS binding assay. The class given is functional. The gist of the method:
as §1

Assay [8] addresses T3, Kappa-type opioid receptor. Description: Displacement of [3H]diprenorphine human kappa opioid receptor expressed in CHO cell membranes after 1 hr by micro beta2 scintillation counting method. The gist of the method: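 Membranes (20–25 μg protein) from CHO cells expressing human DOR or KOR were incubated 1 h at rt with concentration curves of compound and fixed 3H-diprenorphine (1.2–4.6 nM). Incubations ended by rapid GF/B filtration, then scintillation counted. […] Ki from one-site competition fit using the radioligand KD measured in each cell line. Mean ± SEM, N = 3.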

In assay [9] the target is T2, Mu-type opioid receptor. The assay can be described thus: Displacement of [3H]diprenorphine human MOR expressed in CHO cell membranes after 1 hr by micro beta2 scintillation counting method. The assay is classed as cell-based.

T1 sequence (P41143 whole entry): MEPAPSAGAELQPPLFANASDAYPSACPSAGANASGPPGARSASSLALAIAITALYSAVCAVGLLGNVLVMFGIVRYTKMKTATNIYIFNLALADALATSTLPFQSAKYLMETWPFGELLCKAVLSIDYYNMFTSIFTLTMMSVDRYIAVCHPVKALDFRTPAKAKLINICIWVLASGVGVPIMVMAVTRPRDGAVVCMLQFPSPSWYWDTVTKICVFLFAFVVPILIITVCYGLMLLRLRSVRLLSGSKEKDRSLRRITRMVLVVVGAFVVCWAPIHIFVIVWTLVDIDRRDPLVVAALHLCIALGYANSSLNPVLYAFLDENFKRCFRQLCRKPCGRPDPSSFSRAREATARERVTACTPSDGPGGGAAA
T2 sequence (P35372 whole entry): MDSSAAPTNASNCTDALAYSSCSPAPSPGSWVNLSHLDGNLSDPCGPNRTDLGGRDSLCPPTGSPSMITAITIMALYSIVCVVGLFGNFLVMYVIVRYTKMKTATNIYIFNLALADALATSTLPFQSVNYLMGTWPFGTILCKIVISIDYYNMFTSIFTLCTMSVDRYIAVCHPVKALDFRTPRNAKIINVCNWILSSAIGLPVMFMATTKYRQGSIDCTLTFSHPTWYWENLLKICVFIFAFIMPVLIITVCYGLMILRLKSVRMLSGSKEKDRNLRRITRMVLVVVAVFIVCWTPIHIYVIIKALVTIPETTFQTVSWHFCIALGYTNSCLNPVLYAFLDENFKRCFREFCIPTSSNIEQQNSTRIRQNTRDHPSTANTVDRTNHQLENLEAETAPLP

What is called Ki is the dissociation constant of the complex between target and ligand, obtained from inhibition or displacement. As a reminder, the Emax is the maximal effect, on the per cent scale that the assay sets. What is called EC50 is the concentration needed to bring the measured effect to its halfway point. In the case of `CN(C)c1cccc2c(S(=O)(=O)NCCN3C(=O)C4=C(SC[C@@H](NC(=O)[C@@H](N)Cc5ccc(O)cc5)C(=O)NCC(=O)N[C@@H](Cc5ccccc5)C(=O)NNC(=O)[C@H](Cc5ccccc5)NC(=O)CNC(=O)[C@H](NC(=O)[C@@H](N)Cc5ccc(O)cc5)CS4)C3=O)cccc12`, the values for the Ki (in assay [1]; in assay [8]; on Mu-type opioid receptor [9]) were 15 nM, above 3330 nM and 91 nM, respectively. The maximal response (Emax) on Mu-type opioid receptor [2] was 79%; in assay [5] it was 47%; in assay [6], 46%. Further, the EC50 at Mu-type opioid receptor [3] came out at 21 nM; in [4] it was 460 nM; in assay [7], 40 nM. In addition, in the assay filed under Homo sapiens, the Ratio Ki lay within 5 to 8.

Take `Cc1cc(=O)oc2ccc(N3C(=O)C4=C(SC[C@@H](NC(=O)[C@@H](N)Cc5ccc(O)cc5)C(=O)NCC(=O)N[C@@H](Cc5ccccc5)C(=O)NNC(=O)[C@H](Cc5ccccc5)NC(=O)CNC(=O)[C@H](NC(=O)[C@@H](N)Cc5ccc(O)cc5)CS4)C3=O)cc12`: the Ki in assay [1] is 120 nM; in [8], above 3330 nM; at Mu-type opioid receptor [9] it was 790 nM. For the same molecule, the results for the Emax (at Mu-type opioid receptor [2]; in assay [5]; in [6]) were 80%, 55% and 50%, respectively. For the same molecule, the EC50 at Mu-type opioid receptor [3] turned out to be 290 nM; in assay [4], 4100 nM; in assay [7], 190 nM. The Ratio Ki in the assay listed under Homo sapiens was 5 to 8.

For the molecule `Cc1cc(=O)oc2cc(NC(=O)CCN3C(=O)C4=C(SC[C@@H](NC(=O)[C@@H](N)Cc5ccc(O)cc5)C(=O)NCC(=O)N[C@@H](Cc5ccccc5)C(=O)NNC(=O)[C@H](Cc5ccccc5)NC(=O)CNC(=O)[C@H](NC(=O)[C@@H](N)Cc5ccc(O)cc5)CS4)C3=O)ccc12`, the Ki was 98 nM in assay [1], above 3330 nM in assay [8] and 510 nM at Mu-type opioid receptor [9]. The Emax at Mu-type opioid receptor [2] is 120%; in assay [5], 62%; in assay [6], 60%. For the same molecule, the EC50 at Mu-type opioid receptor [3] was determined as 270 nM; in assay [4], 1000 nM; in assay [7], 250 nM. In addition, the Ratio Ki in the assay filed under Homo sapiens is 5 to 8.
